From ChEMBL document CHEMBL4689842, “EUbOPEN Chemogenomics Library wave 1” (2021)

System: U2OS
Test: Multiplex assay against U2OS
Assay type: toxicity, cell-based
Settings: human
Summary of the method: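 Compound was added to live cells that had been stained at seeding with Hoechst33342, BioTracker Green Microtubule Cytoskeleton Dye, MitoTracker Red and Annexin V Alexa Fluor 680, and imaging followed on a CQ1 microscope at 37°C and 5% CO2. CellPathfinder machine-learning gating divided cells into Hoechst high-intensity objects or normal cells, normal cells into healthy, pyknosed or fragmented nuclei, and pyknosed cells into mitotic or apoptotic. Tubulin, mitochondrial-mass and membrane-permeability phenotypes are per cents of healthy-nucleus cells.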

[1] = 12 h, 1 µM, compound concentration 1 uM, replicate 1
[2] = 12 h, 1 µM, compound concentration 1 uM, replicate 2
[3] = 12 h, 10 µM, compound concentration 10 uM, replicate 1
[4] = 12 h, 10 µM, compound concentration 10 uM, replicate 2
[5] = 24 h, 1 µM, compound concentration 1 uM, replicate 1
[6] = 24 h, 1 µM, compound concentration 1 uM, replicate 2
[7] = 24 h, 10 µM, compound concentration 10 uM, replicate 1
[8] = 24 h, 10 µM, compound concentration 10 uM, replicate 2
[9] = 48 h, 1 µM, compound concentration 1 uM, replicate 1
[10] = 48 h, 1 µM, compound concentration 1 uM, replicate 2
[11] = 48 h, 10 µM, compound concentration 10 uM, replicate 1
[12] = 48 h, 10 µM, compound concentration 10 uM, replicate 2

O=C1N/C(=N/c2ccccc2F)S/C1=C\c1ccc(C(=O)O)cc1
Population Apoptotic (%) [1]: 33%
Population Fragmented Nuclei (%) [1]: 8%
Population Healthy Nuclei (%) [1]: 85%
Population Hoechst High Intensity Objects (%) [1]: 9%
Population Membrane Permeable-Phenotype (%) [1]: 6%
Population Mitochondria Different-Phenotype (%) [1]: 10%
Population Mitotic Cells (%) [1]: 66%
Population Normal (%) [1]: 90%
Population Pyknosed Nuclei (%) [1]: 5%
Population Tubulin-Different-Phenotype (%) [1]: 7%
Total Cell Count [1]: 130
Population Apoptotic (%) [2]: 0%
Population Fragmented Nuclei (%) [2]: 3%
Population Healthy Nuclei (%) [2]: 92%
Population Hoechst High Intensity Objects (%) [2]: 8%
Population Mitochondria Different-Phenotype (%) [2]: 16%
Population Mitotic Cells (%) [2]: 100%
Population Normal (%) [2]: 91%
Population Pyknosed Nuclei (%) [2]: 3%
Population Tubulin-Different-Phenotype (%) [2]: 24%
Total Cell Count [2]: 66
Population Apoptotic (%) [3]: 25%
Population Fragmented Nuclei (%) [3]: 8%
Population Healthy Nuclei (%) [3]: 82%
Population Hoechst High Intensity Objects (%) [3]: 5%
Population Membrane Permeable-Phenotype (%) [3]: 6%
Population Mitochondria Different-Phenotype (%) [3]: 15%
Population Mitotic Cells (%) [3]: 75%
Population Normal (%) [3]: 94%
Population Pyknosed Nuclei (%) [3]: 8%
Population Tubulin-Different-Phenotype (%) [3]: 8%
Total Cell Count [3]: 175
Population Apoptotic (%) [4]: 44%
Population Fragmented Nuclei (%) [4]: 4%
Population Healthy Nuclei (%) [4]: 81%
Population Hoechst High Intensity Objects (%) [4]: 8%
Population Membrane Permeable-Phenotype (%) [4]: 1%
Population Mitochondria Different-Phenotype (%) [4]: 9%
Population Mitotic Cells (%) [4]: 55%
Population Normal (%) [4]: 91%
Population Pyknosed Nuclei (%) [4]: 14%
Population Tubulin-Different-Phenotype (%) [4]: 9%
Total Cell Count [4]: 59
Population Apoptotic (%) [5]: 33%
Population Fragmented Nuclei (%) [5]: 9%
Population Healthy Nuclei (%) [5]: 81%
Population Membrane Permeable-Phenotype (%) [5]: 4%
Population Mitochondria Different-Phenotype (%) [5]: 6%
Population Mitotic Cells (%) [5]: 66%
Population Pyknosed Nuclei (%) [5]: 8%
Population Tubulin-Different-Phenotype (%) [5]: 4%
Total Cell Count [5]: 131
Population Apoptotic (%) [6]: 0%
Population Fragmented Nuclei (%) [6]: 7%
Population Healthy Nuclei (%) [6]: 85%
Population Hoechst High Intensity Objects (%) [6]: 5%
Population Membrane Permeable-Phenotype (%) [6]: 5%
Population Mitochondria Different-Phenotype (%) [6]: 10%
Population Mitotic Cells (%) [6]: 100%
Population Normal (%) [6]: 94%
Population Pyknosed Nuclei (%) [6]: 7%
Population Tubulin-Different-Phenotype (%) [6]: 23%
Total Cell Count [6]: 69
Population Apoptotic (%) [7]: 20%
Population Fragmented Nuclei (%) [7]: 6%
Population Healthy Nuclei (%) [7]: 85%
Population Hoechst High Intensity Objects (%) [7]: 3%
Population Membrane Permeable-Phenotype (%) [7]: 4%
Population Mitochondria Different-Phenotype (%) [7]: 10%
Population Mitotic Cells (%) [7]: 80%
Population Normal (%) [7]: 96%
Population Pyknosed Nuclei (%) [7]: 8%
Population Tubulin-Different-Phenotype (%) [7]: 5%
Total Cell Count [7]: 234
Population Apoptotic (%) [8]: 60%
Population Fragmented Nuclei (%) [8]: 5%
Population Healthy Nuclei (%) [8]: 88%
Population Hoechst High Intensity Objects (%) [8]: 5%
Population Membrane Permeable-Phenotype (%) [8]: 2%
Population Mitochondria Different-Phenotype (%) [8]: 6%
Population Mitotic Cells (%) [8]: 40%
Population Normal (%) [8]: 94%
Population Pyknosed Nuclei (%) [8]: 5%
Population Tubulin-Different-Phenotype (%) [8]: 16%
Total Cell Count [8]: 73
Population Apoptotic (%) [9]: 27%
Population Healthy Nuclei (%) [9]: 86%
Population Hoechst High Intensity Objects (%) [9]: 1%
Population Membrane Permeable-Phenotype (%) [9]: 1%
Population Mitochondria Different-Phenotype (%) [9]: 14%
Population Mitotic Cells (%) [9]: 72%
Population Normal (%) [9]: 98%
Population Pyknosed Nuclei (%) [9]: 6%
Population Tubulin-Different-Phenotype (%) [9]: 6%
Total Cell Count [9]: 134
Population Apoptotic (%) [10]: 0%
Population Fragmented Nuclei (%) [10]: 6%
Population Healthy Nuclei (%) [10]: 92%
Population Hoechst High Intensity Objects (%) [10]: 5%
Population Membrane Permeable-Phenotype (%) [10]: 7%
Population Mitochondria Different-Phenotype (%) [10]: 16%
Population Mitotic Cells (%) [10]: 100%
Population Normal (%) [10]: 94%
Population Pyknosed Nuclei (%) [10]: 1%
Population Tubulin-Different-Phenotype (%) [10]: 23%
Total Cell Count [10]: 76
Population Apoptotic (%) [11]: 21%
Population Healthy Nuclei (%) [11]: 90%
Population Membrane Permeable-Phenotype (%) [11]: 2%
Population Mitochondria Different-Phenotype (%) [11]: 14%
Population Mitotic Cells (%) [11]: 78%
Population Pyknosed Nuclei (%) [11]: 5%
Population Tubulin-Different-Phenotype (%) [11]: 5%
Total Cell Count [11]: 338
Population Apoptotic (%) [12]: 22%
Population Fragmented Nuclei (%) [12]: 4%
Population Healthy Nuclei (%) [12]: 83%
Population Hoechst High Intensity Objects (%) [12]: 2%
Population Membrane Permeable-Phenotype (%) [12]: 6%
Population Mitochondria Different-Phenotype (%) [12]: 9%
Population Mitotic Cells (%) [12]: 77%
Population Normal (%) [12]: 97%
Population Pyknosed Nuclei (%) [12]: 12%
Population Tubulin-Different-Phenotype (%) [12]: 22%
Total Cell Count [12]: 105
